Source: ChEMBL document CHEMBL1122676, “2,3-Dimethyl-1,4-naphthoquinone derivatives as bioreductive alkylating agents with cross-linking potential” (1984)

Experiments:
Assay type in all cases: functional
Mus musculus [1] = test: Compound was evaluated for anticancer activity against Sarcoma180 tumor bearing mice by measuring average weight (dose 5 mg/kg daily)
Outline: (§1)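 Sarcoma 180 ascites-bearing CDF1 mice (~10^6 cells ip) dosed ip daily for 6 consecutive days starting 24 h after implantation, drug suspended with 20% aqueous Tween 80 in isotonic saline. Mice weighed during the experiment; percent body weight change from onset to end of therapy recorded as the toxicity index, average per group; 5–15 mice per value.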

Mus musculus [2] = test: Compound was evaluated for anticancer activity against Sarcoma180 tumor bearing mice by measuring T/C X 100 (dose 5 mg/kg daily)
Outline: (§2)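 CDF1 mice given ~10^6 Sarcoma 180 ascites cells ip (from 7-day donor ascites, saline-diluted); compound as fine suspension in a few drops 20% aqueous Tween 80 made up in isotonic saline, 0.5 mL ip once daily for 6 days from 24 h post-implant. Survival time of treated vs vehicle-injected controls expressed as T/C × 100; 5–15 mice per value.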

Mus musculus [3] = test: Compound was evaluated for anticancer activity against Sarcoma180 tumor bearing mice by measuring T/C X 100 (dose 2.5 mg/kg daily); outline: as §2
Mus musculus [4] = test: Compound was evaluated for anticancer activity against Sarcoma180 tumor bearing mice by measuring T/C X 100 (dose 10 mg/kg daily); outline: as §2
Mus musculus [5] = test: Compound was evaluated for anticancer activity against Sarcoma180 tumor bearing mice by measuring average weight (dose 2.5 mg/kg daily); outline: as §1
Mus musculus [6] = test: Compound was evaluated for anticancer activity against Sarcoma180 tumor bearing mice by measuring average weight (dose 10 mg/kg daily); outline: as §1
Mus musculus [7] = test: Compound was evaluated for anticancer activity against Sarcoma180 tumor bearing mice by measuring average weight (dose 7.5 mg/kg daily); outline: as §1
Mus musculus [8] = test: Compound was evaluated for anticancer activity against Sarcoma180 tumor bearing mice by measuring average weight (dose 3.25 mg/kg daily); outline: as §1
Mus musculus [9] = test: Compound was evaluated for anticancer activity against Sarcoma180 tumor bearing mice by measuring T/C X 100 (dose 3.25 mg/kg daily); outline: as §2
Mus musculus [10] = test: Compound was evaluated for anticancer activity against Sarcoma180 tumor bearing mice by measuring average weight (dose 15 mg/kg daily); outline: as §1
Mus musculus [11] = test: Compound was evaluated for anticancer activity against Sarcoma180 tumor bearing mice by measuring T/C X 100 (dose 15 mg/kg daily); outline: as §2
Mus musculus [12] = test: Compound was evaluated for anticancer activity against Sarcoma180 tumor bearing mice by measuring T/C X 100 (dose 7.5 mg/kg daily); outline: as §2

SMILES	Average weight (Mus musculus [1])	T/C (Mus musculus [2])	T/C (Mus musculus [3])	T/C (Mus musculus [4])	Average weight (Mus musculus [5])	Average weight (Mus musculus [6])	Average weight (Mus musculus [7])	Average weight (Mus musculus [8])	T/C (Mus musculus [9])	Average weight (Mus musculus [10])	T/C (Mus musculus [11])	T/C (Mus musculus [12])
CNC(=O)OCC1=C(COC(=O)NC)C(=O)c2ccccc2C1=O	-7.6%	177	266	200	3.8%	-10%	–	–	–	–	–	–
O=C1C(CBr)=C(CBr)C(=O)c2ccccc21	–	–	–	–	–	–	-14.3%	-8.8%	165	-14.1%	140	130
O=C1C(CCl)=C(CCl)C(=O)c2ccccc21	–	–	–	–	–	–	-10.3%	-15.1%	100	-15.6%	122	158
CS(=O)(=O)OCC1=C(COS(C)(=O)=O)C(=O)c2ccccc2C1=O	5.9%	204	114	232	18.4%	-2%	–	–	–	–	–	–
O=C(NCCCl)OCC1=C(COC(=O)NCCCl)C(=O)c2ccccc2C1=O	-4.3%	209	230	189	0%	-7.8%	–	–	–	–	–	–
O=C1C(CO)=C(CO)C(=O)c2ccccc21	–	–	–	–	–	–	-14.3%	10.8%	55	-9.9%	37	51
CC1=C(C)C(=O)c2ccccc2C1=O	–	–	–	–	–	–	1.3%	1.4%	104	0.5%	103	78
Cc1ccc(S(=O)(=O)OCC2=C(COS(=O)(=O)c3ccc(C)cc3)C(=O)c3ccccc3C2=O)cc1	21%	138	130	126	22.3%	13.8%	–	–	–	–	–	–
